For assay [1], the system named is B16. The assay is described as follows: Inhibition of murine B16 melanoma cell proliferation measured by the MTT assay. The class given is functional, cell-based. As to conditions: Mus musculus. The method, boiled down: (§1)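 Murine L1210 leukemia and B16 melanoma cells were grown in RPMI 1640 with 10% fetal calf serum, 2 mM L-glutamine, penicillin/streptomycin and 10 mM HEPES (pH 7.4). Cells were exposed to nine serial drug dilutions in triplicate for about four doubling times (L1210 48 h, B16 96 h), then read by microculture tetrazolium (MTT) assay. IC50 is the concentration halving optical density versus untreated controls, averaged over ≥2 independent experiments.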

Assay [2] concerns L1210. The assay is described as follows: Inhibition of murine L1210 leukemia cell proliferation measured by the MTT assay. The class given is functional, cell-based. As to conditions: Mus musculus. The method, boiled down: as §1
Assay [3] concerns Mus musculus. In words: Long-term survivors among 6 mice infected with B16 melanoma, scored on day 90 at 10 mg/kg dose on day 1. The assay is classed as functional.
Assay [4] concerns Mus musculus. In words: Long-term survivors among 6 mice infected with P388 leukemia, scored on day 60 at 10 mg/kg dose on day 1. The class given is functional. The method, boiled down: (§2)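 B6D2F1 mice in groups of 6–7 were inoculated ip on day 0 with 10^6 P388 cells. Dihydrochloride salts were dissolved in water and given iv on day 1 or on days 1, 5 and 9. Doses ranged from a low nontoxic dose to a toxic one. Long-term survivors were counted at day 60.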

In assay [5] the test system is Mus musculus. In words: Percent median survival time of mice injected with P388 leukemia, at a subcutaneous compound dose of 10 mg/kg. The assay is classed as functional.
For assay [6], the system named is Mus musculus. The assay is described as follows: Percent median survival time of mice injected with P388 leukemia, at a intravenous compound dose of 5 mg/kg.
The subject of assay [7] is Mus musculus. The assay is described as follows: Percent median survival time of mice injected with B16 melanoma, at a intraperitoneal compound dose of 10 mg/kg.
In assay [8] the test system is Mus musculus. The assay is described as follows: Long-term survivors among 12 mice infected with P388 leukemia, scored on day 60 at 10 mg/kg dose. The assay is classed as functional. The method, boiled down: as §2
Assay [9] concerns Mus musculus. The assay is described as follows: Long-term survivors among 12 mice infected with P388 leukemia, scored on day 60 at 20 mg/kg dose. The class given is functional. The method, boiled down:
as §2

The test system of assay [10] is Mus musculus. In words: Percent median survival time of mice intraperitoneally injected with P388 leukemia was determined from tested at 10 mg/kg at day1,5,9 dose to that of control. The class given is functional. Summed up: (§3)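 P388 leukemia in B6D2F1 mice (groups of 6–7), 10^6 cells inoculated ip on day 0. Dihydrochloride salts were dissolved in water and given iv on day 1 or on days 1, 5, 9. Three doses were tested, then five if active. %T/C = median survival treated/control × 100, reported at the optimal dose (no toxic death, weight loss <20%), from one or two representative experiments.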

Assay [11] relates to Mus musculus. The assay is described as follows: Percent median survival time of mice intraperitoneally injected with P388 leukemia was determined from tested at 20 mg/kg at day1 dose to that of control. The assay is classed as functional. As to conditions: route intraperitoneal. The method, boiled down:
as §3

Assay [12] relates to Mus musculus. In words: Long-term survivors among 13 mice infected with B16 melanoma, scored on day 90 at 0.3-0.6 mg/kg dose.
Assay [13] relates to Mus musculus. In words: Percent median survival time of mice injected with B16 melanoma, at a intraperitoneal compound dose of 0.3-0.6 mg/kg.
Assay [14] deals with Mus musculus. In words: Long-term survivors among 12 mice infected with P388 leukemia, scored on day 60 at 320 mg/kg dose. The assay is classed as functional. Summed up:
as §2

For assay [15], the system named is Mus musculus. In words: Long-term survivors among 12 mice infected with P388 leukemia, scored on day 60 at 80 mg/kg dose. The assay is classed as functional. The method, boiled down:
as §2

Assay [16] deals with Mus musculus. The assay is described as follows: Percent median survival time of mice intraperitoneally injected with P388 leukemia was determined from tested at 80 mg/kg at day1,5,9 dose to that of control. The assay is classed as functional. The following applies: route intraperitoneal. Summed up: as §3
Assay [17] deals with Mus musculus. The assay is described as follows: Percent median survival time of mice injected with B16 melanoma, at a intraperitoneal compound dose of 20 mg/kg.
Assay [18] has as its system Mus musculus. The assay is described as follows: Long-term survivors among 6 mice infected with P388 leukemia, scored on day 90 at 20 mg/kg dose. The assay is classed as functional.
Assay [19] deals with Mus musculus. The assay is described as follows: Long-term survivors among 6 mice infected with P388 leukemia, scored on day 60 at 160 mg/kg dose on day 1. The class given is functional. The method, boiled down:
as §2

The subject of assay [20] is Mus musculus. The assay is described as follows: Long-term survivors among 6 mice infected with P388 leukemia, scored on day 60 at 160 mg/kg dose on day 1, 5, 9. The assay is classed as functional. The method, boiled down: as §2
Assay [21] has as its system Mus musculus. In words: Percent median survival time of mice intraperitoneally injected with P388 leukemia was determined from tested at 160 mg/kg at day1 dose to that of control. The assay is classed as functional. The method, boiled down:
as §3

In assay [22] the test system is Mus musculus. The assay is described as follows: Percent median survival time of mice intraperitoneally injected with P388 leukemia was determined from tested at 160 mg/kg at day1,5,9 dose to that of control. The class given is functional. As to conditions: route intraperitoneal. The method, boiled down: as §3
Assay [23] deals with Mus musculus. The assay is described as follows: Long-term survivors among 12 mice infected with P388 leukemia, scored on day 60 at 240-320 mg/kg dose on day 1. The assay is classed as functional. Summed up:
as §2

The subject of assay [24] is Mus musculus. The assay is described as follows: Percent median survival time of mice injected with P388 leukemia, at a subcutaneous compound dose of 240-320 mg/kg. The assay is classed as functional.
Assay [25] concerns Mus musculus. The assay is described as follows: Long-term survivors among 12 mice infected with B16 melanoma, scored on day 90 at 10 mg/kg dose on days 1-9.
Assay [26] relates to Mus musculus. In words: Percent median survival time of mice injected with P388 leukemia, at a intravenous compound dose of 80-160 mg/kg.
Assay [27] concerns Mus musculus. The assay is described as follows: Long-term survivors among 6 mice infected with P388 leukemia, scored on day 60 at 240 mg/kg dose. The class given is functional. Summed up:
as §2

Assay [28] relates to Mus musculus. In words: Percent median survival time of mice intraperitoneally injected with P388 leukemia was determined from tested at 240 mg/kg at day1 dose to that of control. The class given is functional. The following applies: route intraperitoneal. Summed up: as §3
Assay [29] deals with Mus musculus. In words: Long-term survivors among 6 mice infected with P388 leukemia, scored on day 60 at 160 mg/kg dose. The assay is classed as functional. The method, boiled down:
as §2

Each structure is given as a SMILES string.

In general, IC50 refers to the concentration that inhibits the measured activity by half. What is called T/C is the result in the treated group divided by that in the control group, in per cent. `Cc1c2ccnc(C(=O)NCCN(C)C)c2cc2c3cc(OC(=O)CCC(=O)OCc4ccccc4)ccc3n(C)c12`: the values for the IC50 in [1] and in [2] were 9.9 nM and 47.4 nM, respectively. Also, the values for the LTS in assay [3] and in assay [4] were 1 and 0, respectively. Also, the T/C stood at 111% in assay [5], 96% in [6] and 169% in assay [7].
On to `Cc1c(O)ccc2c1c1cc3c(C(=O)NCCN(C)C)nccc3c(C)c1n2C`, for which the values for the IC50 in [1] and in [2] were 0.2 nM and 3.5 nM, respectively. The LTS in assay [8], in [9] and in [12] was 0 throughout. Further, the T/C in assay [10] turned out to be 223%; in [11], 211%; in assay [13], 144%.
On to `Cc1c2ccnc(C(=O)NCCN(C)C)c2cc2c3cc(OC(=O)OCCCC(=O)O)ccc3n(C)c12`, for which the IC50 in assay [1] amounted to 4.8 nM; in assay [2], 64 nM. The LTS was determined as 8 in [14] and 7 in assay [15]. Also, the figures for the T/C in assay [16] and in assay [17] were greater than 600% and 167%, respectively.
`Cc1c2ccnc(C(=O)NCCN(C)C)c2cc2c3cc(OCCCCC(=O)O)ccc3n(C)c12`: the IC50 in [1] was 3470 nM; in assay [2] it was 4230 nM. Further, the LTS in assay [18], in assay [19] and in assay [20] was 0 each time. Moreover, the T/C is 107% in assay [21], 108% in assay [22] and 146% in assay [17].
On to `Cc1c2ccnc(C(=O)NCCN(C)C)c2cc2c3cc(OC(=O)CCCCC(=O)O)ccc3n(C)c12`, for which the IC50 in assay [1] is 5 nM; in assay [2], 20.8 nM. Further, the LTS in assay [23] was 16; in [25] it was 4. Also, the T/C was greater than 607% in assay [24], greater than 352% in assay [7] and greater than 607% in assay [26].
Regarding `Cc1c2ccnc(C(=O)NCCN(C)C)c2cc2c3cc(OCC(O)CO)ccc3n(C)c12` (stereo not drawn), the half-inhibitory concentration (IC50) was 954 nM in assay [1] and 500 nM in assay [2]. Besides, the LTS in assay [27] and in assay [29] was 0 throughout. The T/C in [22] was 114%; in assay [28] it was 127%; in assay [17], 129%.
